Compound activity (PubChem BioAssay)
This is a sample that favours compounds with a hit; in the whole collection about 2.9% have one here.
rRNA inh HTS – reduced GFP signal of wild-type E. coli, primary screen, bacterial rRNA inhibitor project, GFP/RFP fluorescence, OD600, single point. E. coli WT GFP vs humanized-ribosome RFP mutants, 24 h; hits give low values; DMSO median 0, no signal -100. actives 1.6% (n = 350,000). GFP signal change (wild-type ribosome), % (test concentration not listed);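 active means significant combined selectivity score with lowered wild-type GFP, culture density cut under 30%, mutant RFP and density less affected; inactive means any of these conditions unmet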
Cneo AK release – Cryptococcus neoformans cell lysis inducers, primary screen, AK release luminescence, single concentration | C. neoformans lysis, adenylate kinase release luminescence, 4 h; normalised: neutral wells 0, clomiphene wells 100 | lysis activity, % at 15 µM | actives 0.2% (n = 360,000);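 active means mean lysis activity across replicates of at least 80%, whatever share of replicates individually reach that level; inactive means mean lysis activity below 80%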
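Assay system: C. neoformans cells. Amount: yeast cell density of 5 × 10^6 cells/mL. Technique: AK luminescence. Buffer or medium: YPD. Times: static 4 h at 37 °C with compound, 1 h detection. Dosing: single-point compound dose. Read-out: lysis from increased AK signal.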
PGC1a acetyl inh – inhibitors of PGC1a acetylation signal, primary screen, cell-based, U2OS, AlphaScreen, inhibitor mode | AlphaScreen anti-acetyl-lysine; with virally co-expressed GCN5 acetyltransferase | actives 0.17% (n = 350,000) | inhibition, % at 15.6 µM;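 active means every replicate shows inhibition of at least 40%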;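 further: 0% = neutral control wells and 100% = positive control wells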
Vif imaging – HIV Vif self-association inhibitors, primary screen, imaging, HEK293T, single point | HEK293T cells, Vif self-association by quenched fluorescence, 24 h | inhibition, % at 7.49 µM | actives 0.35% (n = 340,000) | AID 602346, 2012; in the data active means inhibition above about 50%, passing the limit was not always enough
FGF22 binding – binders of human FGF22 protein, primary screen, FGF22 synaptogenesis inhibitor project, biophysical, thermal shift, single point. actives 1.5% (n = 340,000). activity (Tm shift, normalised), % at 9.99 µM. recombinant FGF22 thermal shift, SYPRO orange fluorescence; percent of sucrose octasulfate shift, DMSO zero. Fibroblast growth factor 22 (Homo sapiens), Q9HCT0;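 active means mean Tm shift, scaled 0 neutral to 100 positive control, at about 1.3% or above, every replicate too, limit read from the data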
Target sequence (Q9HCT0 whole entry, looked up): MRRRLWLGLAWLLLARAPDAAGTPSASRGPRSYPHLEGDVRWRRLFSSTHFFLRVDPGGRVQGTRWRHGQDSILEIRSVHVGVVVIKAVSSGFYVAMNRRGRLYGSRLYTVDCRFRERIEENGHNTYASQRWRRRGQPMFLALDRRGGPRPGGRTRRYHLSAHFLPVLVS
PglD DTNB – C. jejuni PglD acetyltransferase inhibitors, primary screen, biochemical, DTNB colorimetric, single point. purified PglD enzyme, DTNB colorimetric CoA detection. AID 602405, 2012. actives 0.098% (n = 360,000). inhibition, % at 12.5 µM. UDP-N-acetylbacillosamine N-acetyltransferase PglD (Campylobacter jejuni); in the data active means inhibition above about 16%, passing the limit was not always enough
* = called active by the depositor.

For COc1ccc(C(NC(=O)c2c(F)c(F)c(F)c(F)c2F)c2ccccc2)cc1 (configuration not stated) the results were Cneo AK release -2, PGC1a acetyl inh 85*, Vif imaging 5, FGF22 binding 0 and PglD DTNB -3.
COc1ccc(CN(C)C[C@H]2OCCCC[C@H](C)Oc3ccc(NC(=O)C4CCCCC4)cc3C(=O)N([C@@H](C)CO)C[C@H]2C)cc1 was read as rRNA inh HTS 1, Cneo AK release 2, PGC1a acetyl inh 9, FGF22 binding 0 and PglD DTNB 8.
Screening N#CC1=C2N=C(N)c3ccccc3N2C2=C(C(=O)CCC2)C1c1ccc(F)cc1 (configuration not stated) returned rRNA inh HTS -32*, Cneo AK release -1, PGC1a acetyl inh -9, Vif imaging 24, FGF22 binding 0 and PglD DTNB 5.
`COc1ccc(C2(CNS(=O)(=O)c3ccc(C)cc3)CCOCC2)cc1` gave rRNA inh HTS -5, Cneo AK release 0, PGC1a acetyl inh 7, FGF22 binding 0 and PglD DTNB 5.
`CCOC(=O)C(=Cc1ccc(Br)cc1)C(=O)OCC` gave rRNA inh HTS -10, Cneo AK release 0, PGC1a acetyl inh 13, Vif imaging -7, FGF22 binding 0 and PglD DTNB 0.
For Cc1cc(C)n(-c2ncnc3ccccc23)n1 the results were rRNA inh HTS 9, PGC1a acetyl inh 9, Vif imaging -5 and FGF22 binding 43*.
`COc1ccc2c3c(n(C)c2c1)[C@H](CO)N(C(=O)Nc1ccc(F)cc1)CC31CN(Cc2cccc(F)c2)C1` gave rRNA inh HTS -17 and PGC1a acetyl inh -6.
For O=C(CSc1ccccc1)Nc1ccccc1N1CCOCC1 the results were Cneo AK release 0, PGC1a acetyl inh -4, Vif imaging 9 and PglD DTNB 5.
Screening C[C@@H]1CN([C@@H](C)CO)C(=O)c2cc(NS(=O)(=O)c3cccs3)ccc2O[C@@H](C)CCCCO[C@H]1CN(C)C(=O)CCCN(C)C returned rRNA inh HTS -2, Cneo AK release -1, PGC1a acetyl inh -17, FGF22 binding 0 and PglD DTNB 1.
For O=C(NC1Cc2ccccc2C1)[C@@H]1[C@@H](CO)[C@@H]2Cn3c(ccc(C4=CCCCC4)c3=O)[C@@H]2N1CC1CC1 the results were rRNA inh HTS -9, PGC1a acetyl inh 1 and FGF22 binding 0.
For O=C(NN=Cc1cc(Br)c(O)c(Br)c1)c1ccccc1NS(=O)(=O)c1cccs1 the results were rRNA inh HTS -25*, Cneo AK release -4, PGC1a acetyl inh 1, Vif imaging 0 and PglD DTNB 6.
`COc1ccccc1C(=O)Nc1ccc2c(c1)OC[C@H](C)N(C)C[C@H](C)[C@@H](OC)CN(C)C2=O` gave rRNA inh HTS 2, Cneo AK release -3, PGC1a acetyl inh -2, FGF22 binding 0 and PglD DTNB 0.
For O=C(Cc1ccc(Cl)cc1)NC(=S)Nc1ccccc1N1CCOCC1 the results were Cneo AK release 31, PGC1a acetyl inh -8, Vif imaging -4 and PglD DTNB 0.
`CCC(=O)N1C[C@H](C)[C@@H](OC)CN(C)C(=O)c2ccc(NC(=O)C3CCOCC3)cc2OC[C@H]1C` gave rRNA inh HTS -1, Cneo AK release 43, PGC1a acetyl inh -9 and PglD DTNB -1.
Screening CCCNC(=O)c1ccc(SCC(=O)N(CC)CC)c([N+](=O)[O-])c1 returned rRNA inh HTS 11, Cneo AK release 3, PGC1a acetyl inh -14, Vif imaging 65*, FGF22 binding 0 and PglD DTNB 1.
Screening CCNC(=O)NC(=O)CSc1ccc2ccccc2c1 returned rRNA inh HTS 15, PGC1a acetyl inh 0, Vif imaging -5 and FGF22 binding 43*.
`CCOC(=O)CN1C(=O)S/C(=C\c2ccc(-c3cccc(C(=O)O)c3C)o2)C1=O` gave rRNA inh HTS -8, Cneo AK release 5, PGC1a acetyl inh -3, Vif imaging -4, FGF22 binding 0 and PglD DTNB -9.
`COc1cccc(NC(=O)N(C)C[C@@H]2Oc3cc(C#Cc4ccccc4)ccc3S(=O)(=O)N([C@@H](C)CO)C[C@@H]2C)c1` gave rRNA inh HTS 2, Cneo AK release 0, PGC1a acetyl inh -22, FGF22 binding 1.4* and PglD DTNB 1.
Screening CCCCn1c(N)c(N(CC)C(=O)c2cc(S(=O)(=O)N3CCN(CC)CC3)ccc2Cl)c(=O)[nH]c1=O returned rRNA inh HTS 3, Cneo AK release -9, Vif imaging 1, FGF22 binding 0 and PglD DTNB 1.
`COCCOC(=O)N1C(=O)[C@@]2(c3cc(C#CCCO)ccc31)[C@H](c1ccccc1OCCO)N1[C@H](c3ccccc3)[C@H](c3ccccc3)OC(=O)[C@H]1[C@@H]2C(=O)N1CCN(c2ncccn2)CC1` gave Cneo AK release 47, FGF22 binding 0 and PglD DTNB -17.
`CCC(=O)N(C)C[C@@H]1Oc2cc(C#CC3CC3)ccc2S(=O)(=O)N([C@H](C)CO)C[C@H]1C` gave rRNA inh HTS -28, Cneo AK release 1, PGC1a acetyl inh -6, FGF22 binding 0 and PglD DTNB 1.
Screening O=[N+]([O-])c1ccc(CSc2nnc(SCc3ccccc3)s2)cc1 returned rRNA inh HTS 3, Cneo AK release -1, PGC1a acetyl inh 1, Vif imaging -15 and FGF22 binding 44*.
O=C(/C=C/c1ccc([N+](=O)[O-])cc1)OCc1cnc(-c2ccccc2)o1 was read as rRNA inh HTS -1, Vif imaging -4 and FGF22 binding 44*.
Screening CC(C)(C)[S@](=O)N1Cc2cc(C(=O)NCc3ccc4c(c3)OCO4)nc(-c3cccc(-c4ccncc4)c3)c2[C@@H]1CCO returned rRNA inh HTS -8, Cneo AK release 22, PGC1a acetyl inh 10, FGF22 binding 0 and PglD DTNB 14.
`CCN1/C(=C2/SC(=S)NC2=O)Sc2ccccc21` gave FGF22 binding 43*.
